According to ChEMBL document CHEMBL3297739 (J Med Chem, 2014):

Assays:
[1] = Cytotoxicity against human SH-SY5Y cells assessed as LDH release after 48 hrs (reference value: 0%); assay type: cell-based
Procedure, shortened: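 SH-SY5Y neuroblastoma cells were grown in serum for 5 days, then exposed to inhibitor (1–500 nM range). LDH activity in the medium was measured with a commercial kit. Values are % activity relative to untreated cells, which were set to 0%.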

[2] = target: T1, Farnesyl pyrophosphate synthase (Homo sapiens, UniProt P14324); experiment: Binding affinity to human FPPS by […] in absence of Mg2+ ions
T1 sequence (P14324 whole entry): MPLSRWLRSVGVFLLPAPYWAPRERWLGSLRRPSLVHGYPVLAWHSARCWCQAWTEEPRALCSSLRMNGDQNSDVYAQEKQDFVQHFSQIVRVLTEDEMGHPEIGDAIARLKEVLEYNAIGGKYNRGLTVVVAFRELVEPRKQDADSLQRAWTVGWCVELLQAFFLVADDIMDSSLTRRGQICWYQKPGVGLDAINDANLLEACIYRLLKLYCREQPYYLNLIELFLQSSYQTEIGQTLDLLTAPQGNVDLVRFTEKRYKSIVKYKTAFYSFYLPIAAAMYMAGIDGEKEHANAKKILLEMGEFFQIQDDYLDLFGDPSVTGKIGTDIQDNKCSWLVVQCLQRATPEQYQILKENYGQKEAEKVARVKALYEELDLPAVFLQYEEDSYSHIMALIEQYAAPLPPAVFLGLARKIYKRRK
Procedure, shortened: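 ITC at 30 °C. One 1 μL ligand injection was followed by 18 injections of 2 μL. Heats of dilution from control titrations were subtracted.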

[3] = target: T1, Farnesyl pyrophosphate synthase; experiment: Allosteric inhibition of human recombinant FPPS using GPP and [3H]IPP as substrate incubated with enzyme for 10 mins prior to substrate addition by liquid scintillation counting analysis
[4] = Dissociation constant, pKa of P(O)O-OH group of compound; assay type: physicochemical
[5] = target: T2, Farnesyl pyrophosphate synthase (Homo sapiens) (UniProt P14324); experiment: Allosteric inhibition of human recombinant FPPS using GPP and [3H]IPP as substrate at 20 uM incubated with enzyme for 10 mins prior to substrate addition by liquid scintillation counting analysis
T2 sequence (whole entry): T1 sequence (P14324 whole entry)

| Structure (SMILES) | Activity [1] | IC50 [3] | other results |
| --- | --- | --- | --- |
| O=P(O)(O)C(Nc1cncc(-c2ccc(OC3CC3)cc2)c1)P(=O)(O)O | 0% |  |  |
| O.O=P(O)(O)C(O)(Cn1ccnc1)P(=O)(O)O [ZOLEDRONIC ACID] | 60% |  |  |
| O=P(O)(O)C(O)(Cc1cccnc1)P(=O)(O)O [RISEDRONIC ACID] | 60% |  |  |
| O=C(O)Cn1c(C(=O)O)cc2ccc3ccccc3c21 | 3% |  |  |
| Cc1ccc(-c2cc3c(NC(P(=O)(O)O)P(=O)(O)O)ncnc3s2)cc1 |  |  | Kd [2]: 56 µM |
| O=P(O)(O)CCc1cccnc1 |  | > 800 µM |  |
| Cc1ccc(-c2cc3c(NC(c4ccccc4)P(=O)(O)O)ncnc3s2)cc1Cl (centres undefined) | -7% | 1.2 µM |  |
| Cc1ccc(-c2cc3c(NCP(=O)(O)O)ncnc3s2)cc1Cl |  | 3.3 µM |  |
| Cc1ccc(-c2cc3c(CCP(=O)(O)O)ncnc3s2)cc1 |  | 26 µM | pKa [4]: 7.7 |
| Cc1ccc(-c2cc3c(NCC(=O)O)ncnc3s2)cc1 |  | > 20 µM | inhibition [5]: 27% |
| O=P(O)(O)C(Cc1cccnc1)P(=O)(O)O |  | 0.033 µM |  |
| Cc1ccc(-c2cc3c(NCCP(=O)(O)O)ncnc3s2)cc1 |  | > 20 µM | inhibition [5]: 40% |
| O=P(O)(O)C(Nc1ncnc2sc(-c3ccc(OC4CC4)cc3)cc12)P(=O)(O)O | -1% |  |  |
| Cc1ccc(-c2cc3c(NCP(=O)(O)O)ncnc3s2)cc1 |  |  | Kd [2]: 9.2 µM; pKa [4]: 6.8 |
